Assay outcomes: PubChem BioAssay, The Scripps Research Institute Molecular Screening Center
Only some compounds are listed: those with a hit (about 2.8% of all), similar ones and a draw of the others.
PAFAH1B2 FP inh: inhibitors of human PAFAH1B2; recombinant PAFAH1B2, FP-rhodamine activity probe, fluorescence polarization; P68402; inhibition, % at 3.39 µM; 340,000 compounds, 1.2% hits; AID 492953;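 active means inhibition above the mean of all tested compounds plus 3 SD, cut at about 24% in these data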
Target sequence (P68402 whole entry, looked up): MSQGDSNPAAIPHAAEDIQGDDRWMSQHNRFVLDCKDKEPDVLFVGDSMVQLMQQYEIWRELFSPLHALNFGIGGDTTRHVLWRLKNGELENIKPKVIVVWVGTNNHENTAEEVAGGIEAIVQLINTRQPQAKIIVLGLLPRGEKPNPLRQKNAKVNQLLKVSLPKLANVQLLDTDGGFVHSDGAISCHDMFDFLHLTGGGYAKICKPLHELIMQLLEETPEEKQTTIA
pPAFAH inh: inhibitors of human plasma PAF acetylhydrolase (pPAFAH). inhibition, % at 3.39 µM. Q13093. AID 463082. 330,000 compounds, 1.5% hits. recombinant pPAFAH, FP-rhodamine probe fluorescence polarization;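 active means inhibition above the mean inhibition across the screen plus 3 SD, cut at about 25% in these data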;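 further: inhibitors block binding of the rhodamine activity-based probe so polarization drops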
PAFAH2 FP inh: PAFAH2 (human) inhibition | recombinant PAFAH2, FP-rhodamine activity probe, fluorescence polarization | Q99487 | inhibition, % at 3.39 µM | 340,000 compounds, 0.99% hits;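 active means inhibition above the mean over all tested compounds plus 3 SD, cut at about 30% in these data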;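 further: inhibitors block probe labeling of enzyme so polarization drops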
PAFAH1B3 inh: PAFAH1B3 (human) inhibition; recombinant PAFAH1B3, FP-rhodamine probe, fluorescence polarization; inhibition, % at 3.39 µM; 340,000 compounds, 0.28% hits; AID 492972;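 active means inhibition above the screen-wide average of all tested compounds plus 3 SD, cut at about 25% in these data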
Target sequence (Q15102 whole entry, looked up): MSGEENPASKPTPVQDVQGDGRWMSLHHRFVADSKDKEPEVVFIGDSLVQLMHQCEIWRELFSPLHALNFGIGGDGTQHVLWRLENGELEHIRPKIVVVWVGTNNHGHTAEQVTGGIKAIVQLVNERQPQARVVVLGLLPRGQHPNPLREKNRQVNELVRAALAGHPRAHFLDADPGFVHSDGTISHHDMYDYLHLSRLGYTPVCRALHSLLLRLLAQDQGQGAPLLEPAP
ASAP1 GAP inh: blocks human ASAP1-stimulated Arf1 GTP hydrolysis; Q9ULH1; GDP FP detection; inhibition, % at 16.5 µM; 360,000 compounds, 0.19% hits; in the data active means inhibition above about 25%
ARFGAP1 inh: rat ARFGAP1 inhibition; Arfgap1-stimulated ARF1 GTP hydrolysis, GDP FP detection; Q62848; AID 651572; inhibition, % at 16.5 µM; 360,000 compounds, 0.26% hits;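 active means inhibition above a per-plate limit, mean inhibition of low control wells plus 3 SD, cut at about 25% in these data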
Target sequence (Q62848 1-136 limits assumed): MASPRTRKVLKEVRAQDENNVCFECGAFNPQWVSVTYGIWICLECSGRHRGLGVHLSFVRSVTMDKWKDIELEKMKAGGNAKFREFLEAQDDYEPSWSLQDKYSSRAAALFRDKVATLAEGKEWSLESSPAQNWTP
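Assay system: purified rat His6-Arfgap1 residues 1-136 (GAP domain); Reagent: human Δ17 ARF1 bound to GTP; Dosing: 16.5 µM single point, 1.26% DMSO; Times: GTP hydrolysis reaction 2 h at 25 °C; Signal: FP, GDP Alexa 633 tracer displaced from anti-GDP antibody, 620/688 nm; Measure: % inhibition from polarization.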
A number is an active result.

Screening COC(=O)[C@]12C[C@H](CC(=O)N3CCOCC3)C(=O)N(Cc3ccccc3)C1=C[C@H](C(C)C)O[C@@H]2C1CC1 returned ASAP1 GAP inh inactive and ARFGAP1 inh inactive.
Screening O=C1C(CCCNC(=S)NCc2ccccc2)NC(=S)N1Cc1ccccc1 (stereo unspecified) returned PAFAH1B2 FP inh 25, pPAFAH inh inactive, PAFAH2 FP inh inactive, PAFAH1B3 inh inactive, ASAP1 GAP inh inactive and ARFGAP1 inh inactive.
CN1CCN(S(=O)(=O)c2ccc(-c3ccc(Cl)cc3)cc2)CC1 was read as PAFAH1B2 FP inh inactive, pPAFAH inh inactive, PAFAH2 FP inh inactive, PAFAH1B3 inh inactive, ASAP1 GAP inh inactive and ARFGAP1 inh inactive.
`CN(C)c1ccc(C(=O)OCC(=O)N2CCCC2)cc1` gave PAFAH1B2 FP inh inactive, pPAFAH inh inactive, PAFAH2 FP inh inactive, PAFAH1B3 inh inactive, ASAP1 GAP inh inactive and ARFGAP1 inh inactive.
`COC(=O)C1=C(C)N(Cc2ccc(C(F)(F)F)cc2)C(=NCC2CC2)NC1c1cccc(Cl)c1` (stereo unspecified) gave ASAP1 GAP inh inactive and ARFGAP1 inh inactive.
Screening Cc1ccc(CN2C(=O)CSC2c2ccc(F)cc2)cc1 (stereo unspecified) returned PAFAH1B2 FP inh 25.7, pPAFAH inh inactive, PAFAH2 FP inh inactive, PAFAH1B3 inh inactive, ASAP1 GAP inh inactive and ARFGAP1 inh inactive.
`COCCCNC(=O)C(=O)NC1CCCCC1C` (stereo unspecified) gave PAFAH1B2 FP inh inactive, pPAFAH inh 26, PAFAH2 FP inh inactive, PAFAH1B3 inh inactive, ASAP1 GAP inh inactive and ARFGAP1 inh inactive.
NC(=O)c1ccc(NC(=O)COC(=O)C2CC3C=CC2C3)cc1 (stereo unspecified) was read as PAFAH1B2 FP inh inactive, pPAFAH inh inactive, PAFAH2 FP inh inactive, PAFAH1B3 inh inactive, ASAP1 GAP inh inactive and ARFGAP1 inh inactive.
`Cc1ccccc1SCc1noc(C(=O)NCC2CCCO2)c1C(=O)O` (stereo unspecified) gave PAFAH1B2 FP inh inactive, pPAFAH inh inactive, PAFAH2 FP inh inactive, PAFAH1B3 inh inactive, ASAP1 GAP inh inactive and ARFGAP1 inh inactive.
Screening CSc1ccc(CCNC(=O)c2ccc(CS(=O)Cc3ccc(Cl)cc3)o2)cc1 (stereo unspecified) returned PAFAH1B2 FP inh inactive, pPAFAH inh 30, PAFAH2 FP inh inactive, PAFAH1B3 inh inactive, ASAP1 GAP inh inactive and ARFGAP1 inh inactive.
For N#Cc1c(Nc2ccccc2)c(/C=N/NCCO)c[nH]c1=O the results were PAFAH1B2 FP inh inactive, pPAFAH inh 26, PAFAH2 FP inh inactive, PAFAH1B3 inh inactive, ASAP1 GAP inh inactive and ARFGAP1 inh inactive.
`CCN(CC)C(=O)C1=C(C)N(Cc2ccc(C(C)(C)C)cc2)C(=O)C(CC(=O)NCC2CCCCC2)C1` (stereo unspecified) gave ASAP1 GAP inh inactive and ARFGAP1 inh inactive.
Screening COCCN1C=C2C(=O)C(C)(OC(=O)c3cccs3)C(=O)C=C2C=C1CCCC(=O)OC (stereo unspecified) returned PAFAH1B2 FP inh inactive, pPAFAH inh inactive, PAFAH2 FP inh inactive, PAFAH1B3 inh inactive, ASAP1 GAP inh inactive and ARFGAP1 inh inactive.
COc1ccccc1CNC(=O)/C=C/c1ccc(S(=O)(=O)N2CCOCC2)cc1 was read as PAFAH1B2 FP inh inactive, pPAFAH inh inactive, PAFAH2 FP inh inactive, PAFAH1B3 inh inactive, ASAP1 GAP inh inactive and ARFGAP1 inh inactive.
`CC(Cc1nnc(N)s1)c1ccccc1` (stereo unspecified) gave PAFAH1B2 FP inh inactive, pPAFAH inh inactive, PAFAH2 FP inh inactive, PAFAH1B3 inh inactive, ASAP1 GAP inh inactive and ARFGAP1 inh inactive.
CC1(C)Cc2nc3oc4c(=O)n(CC(=O)Nc5ccccc5)cnc4c3cc2CO1 was read as PAFAH1B2 FP inh inactive, pPAFAH inh inactive, PAFAH2 FP inh inactive, PAFAH1B3 inh inactive, ASAP1 GAP inh inactive and ARFGAP1 inh inactive.
Screening COc1ccc(NC(=O)C2Cc3c(-c4ccc(NC(C)=O)cc4)ccnc3O2)cn1 (stereo unspecified) returned ASAP1 GAP inh inactive and ARFGAP1 inh inactive.
Cc1ccc(NS(=O)(=O)c2ccc(CCC(=O)NCCCOC(C)C)cc2)cc1 was read as PAFAH1B2 FP inh inactive, pPAFAH inh 26, PAFAH2 FP inh inactive, PAFAH1B3 inh inactive, ASAP1 GAP inh inactive and ARFGAP1 inh inactive.
`Cc1ccc2cc(C3C(C#N)=C(N)Oc4c3ccc3cccnc43)c(=O)[nH]c2c1` (stereo unspecified) gave PAFAH1B2 FP inh inactive, pPAFAH inh 27, PAFAH2 FP inh inactive and PAFAH1B3 inh inactive.
Screening CCNC(=O)C1(C)CCN(C(=O)c2cccc(C(F)(F)F)c2)C1 (stereo unspecified) returned ASAP1 GAP inh inactive and ARFGAP1 inh inactive.
`COc1ccc(NC(=O)N2CCCC(c3nc(-c4ccc(C(C)C)cc4)no3)C2)cc1` (stereo unspecified) gave PAFAH1B2 FP inh 30, pPAFAH inh inactive, PAFAH2 FP inh inactive, PAFAH1B3 inh inactive, ASAP1 GAP inh inactive and ARFGAP1 inh inactive.
For CCOC(=O)c1c(NC(=O)CN2CCN(C(=O)c3ccco3)CC2)sc2c1CCCC2 the results were PAFAH1B2 FP inh inactive, pPAFAH inh 34, PAFAH2 FP inh inactive, PAFAH1B3 inh inactive, ASAP1 GAP inh inactive and ARFGAP1 inh inactive.
CCN(CC)S(=O)(=O)c1cc(OC)ccc1N=Nc1ccc(O)c2ncccc12 was read as PAFAH1B2 FP inh inactive, PAFAH2 FP inh inactive, PAFAH1B3 inh inactive, ASAP1 GAP inh inactive and ARFGAP1 inh inactive.
Screening COc1cc(/C=N/N2CCN(c3ccc(Cl)cc3)CC2)cc(OC)c1OC(C)=O returned PAFAH1B2 FP inh 25, pPAFAH inh inactive, PAFAH2 FP inh inactive, PAFAH1B3 inh inactive, ASAP1 GAP inh inactive and ARFGAP1 inh inactive.
O=C(NCC1CCCO1)c1coc2nc3ccccc3nc12 (stereo unspecified) was read as PAFAH1B2 FP inh inactive, pPAFAH inh inactive, PAFAH2 FP inh inactive, PAFAH1B3 inh inactive, ASAP1 GAP inh inactive and ARFGAP1 inh inactive.
COc1ccc(Cl)cc1NC(=O)CN(C)C(=O)CCCNC(=O)c1ccc(Cl)cc1 was read as PAFAH1B2 FP inh inactive, pPAFAH inh inactive, PAFAH2 FP inh inactive, PAFAH1B3 inh inactive, ASAP1 GAP inh inactive and ARFGAP1 inh inactive.
Screening Cc1ccc(S(=O)(=O)NCC(=O)OCCOc2ccc(Br)cc2)cc1 returned PAFAH1B2 FP inh 30, pPAFAH inh inactive, PAFAH2 FP inh inactive, PAFAH1B3 inh inactive, ASAP1 GAP inh inactive and ARFGAP1 inh inactive.
For O=C(NNS(=O)(=O)c1ccc(F)cc1)c1cc2ccccc2cc1O the results were PAFAH1B2 FP inh inactive, pPAFAH inh inactive, PAFAH2 FP inh inactive, PAFAH1B3 inh inactive, ASAP1 GAP inh inactive and ARFGAP1 inh inactive.
`O=C(CNC(=O)C12CC3CC(CC(C3)C1)C2)N1CCN(S(=O)(=O)c2cccs2)CC1` gave PAFAH1B2 FP inh inactive, pPAFAH inh inactive, PAFAH2 FP inh inactive, PAFAH1B3 inh inactive, ASAP1 GAP inh inactive and ARFGAP1 inh inactive.
`Cc1ccccc1OCC(=O)OC(C)C(=O)NC1CCCC1` (stereo unspecified) gave PAFAH1B2 FP inh inactive, pPAFAH inh inactive, PAFAH2 FP inh inactive, PAFAH1B3 inh inactive, ASAP1 GAP inh inactive and ARFGAP1 inh inactive.
Screening C=CCn1c(-c2cccn(Cc3ccc(Cl)cc3)c2=O)n[nH]c1=S returned PAFAH1B2 FP inh 33, pPAFAH inh inactive, PAFAH2 FP inh inactive, PAFAH1B3 inh inactive, ASAP1 GAP inh inactive and ARFGAP1 inh inactive.
For O=C(CCN1C(=O)/C(=C/c2ccccc2Cl)SC1=S)Nc1ccccc1C(=O)O the results were PAFAH1B2 FP inh inactive, pPAFAH inh inactive, PAFAH2 FP inh inactive, PAFAH1B3 inh inactive, ASAP1 GAP inh inactive and ARFGAP1 inh inactive.
